≈ marks a conversion by molar mass, not a printed value. One block for each compound: values may come before it. Calls of active or inactive are those of the source. The rule behind the calls is not given here.
Legend:
[1] = tested on: Yarrowia lipolytica; test: Antimicrobial activity against Yarrowia lipolytica by agar diffusion test; format: functional, organism-based
[2] = biological target: T1, Sterol 24-C-methyltransferase (Yarrowia lipolytica) (UniProt Q6C2D9); test: Inhibition of Yarrowia lipolytica 24-SMT assessed as cholesta-7,24-dien-3-trimethylsilyl derivative at 0.1 ug/mL after 48 hrs by GC-MS analysis relative to untreated control; set-up: scale not given: the % may be the effect or the level left
T1 sequence (whole entry): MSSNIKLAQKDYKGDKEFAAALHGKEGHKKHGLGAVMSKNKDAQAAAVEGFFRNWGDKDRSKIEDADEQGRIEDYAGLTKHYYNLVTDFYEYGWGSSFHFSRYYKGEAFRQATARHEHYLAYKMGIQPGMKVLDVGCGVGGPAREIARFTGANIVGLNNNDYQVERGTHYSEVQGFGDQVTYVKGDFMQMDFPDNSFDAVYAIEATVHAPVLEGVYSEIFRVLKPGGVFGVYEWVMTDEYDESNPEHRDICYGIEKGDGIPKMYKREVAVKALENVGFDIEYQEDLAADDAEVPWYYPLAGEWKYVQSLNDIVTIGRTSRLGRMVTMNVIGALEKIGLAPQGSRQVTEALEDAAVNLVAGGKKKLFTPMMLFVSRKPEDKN
Procedure, shortened: (§1)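 Whole-cell sterol profiling. Y. lipolytica at 50,000 CFU/mL was exposed to compounds added from ethanol for 48 ± 2 h at 28 °C, and the MIC/2 and/or MIC/4 wells were used. Cells were pelleted and PBS-washed, then saponified in 1 M NaOH at 70 °C for 1 h. Sterols were extracted into TBME with a cholesterol internal standard and silylated to TMS ethers. GC-MS full scan, with each sterol given as % of total integrated quantifier-ion area.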

[3] = biological target: T1, Sterol 24-C-methyltransferase (Yarrowia lipolytica); test: Inhibition of Yarrowia lipolytica 24-SMT assessed as cholesta-5,7,24-trien-3-trimethylsilyl derivative at 0.1 ug/mL after 48 hrs by GC-MS analysis relative to untreated control; set-up: scale not given: the % may be the effect or the level left; procedure, shortened: as §1
[4] = biological target: T1, Sterol 24-C-methyltransferase (Yarrowia lipolytica); test: Inhibition of Yarrowia lipolytica 24-SMT assessed as zymosterol-3-trimethylsilyl derivative level at 0.1 ug/mL after 48 hrs by GC-MS analysis relative to untreated control; set-up: scale not given: the % may be the effect or the level left; procedure, shortened: as §1
[5] = biological target: T1, Sterol 24-C-methyltransferase (Yarrowia lipolytica); test: Inhibition of Yarrowia lipolytica 24-SMT assessed as dehydroergosterol-3-trimethylsilyl derivative at 0.1 ug/mL after 48 hrs by GC-MS analysis relative to untreated control; set-up: scale not given: the % may be the effect or the level left; procedure, shortened: as §1
[6] = tested on: Yarrowia lipolytica; test: Antimicrobial activity against Yarrowia lipolytica after 48 hrs; format: functional
Procedure, shortened: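 Broth dilution MIC per DIN 58940-84. Log-phase Y. lipolytica in yeast extract/peptone/glucose medium, counted against a 0.5 McFarland standard (A570) and seeded at 50,000 CFU/mL in 2 mL wells. Compounds added from ethanol; final concentrations 2 to 0.06125 µg/mL unless otherwise stated. Plates incubated 48 ± 2 h at 28 °C. MIC is the lowest concentration with no visible growth.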

[7] = biological target: T1, Sterol 24-C-methyltransferase (Yarrowia lipolytica); test: Inhibition of Yarrowia lipolytica 24-SMT assessed as lanosterol-3-trimethylsilyl derivative at 0.1 ug/mL after 48 hrs by GC-MS analysis relative to untreated control; set-up: scale not given: the % may be the effect or the level left; procedure, shortened: as §1
[8] = biological target: T1, Sterol 24-C-methyltransferase (Yarrowia lipolytica); test: Inhibition of Yarrowia lipolytica 24-SMT assessed as 5-dehydroepisterol-3-trimethylsilyl derivative at 0.1 ug/mL after 48 hrs by GC-MS analysis relative to untreated control; set-up: scale not given: the % may be the effect or the level left; procedure, shortened: as §1
[9] = biological target: T1, Sterol 24-C-methyltransferase (Yarrowia lipolytica); test: Inhibition of Yarrowia lipolytica 24-SMT assessed as cholesta-7,24-dien-3-trimethylsilyl derivative at 0.2 ug/mL after 48 hrs by GC-MS analysis relative to untreated control; set-up: scale not given: the % may be the effect or the level left; procedure, shortened: as §1
[10] = biological target: T1, Sterol 24-C-methyltransferase (Yarrowia lipolytica); test: Inhibition of Yarrowia lipolytica 24-SMT assessed as cholesta-5,7,24-trien-3-trimethylsilyl derivative at 0.2 ug/mL after 48 hrs by GC-MS analysis relative to untreated control; set-up: scale not given: the % may be the effect or the level left; procedure, shortened: as §1
[11] = biological target: T1, Sterol 24-C-methyltransferase (Yarrowia lipolytica); test: Inhibition of Yarrowia lipolytica 24-SMT assessed as dehydroergosterol-3-trimethylsilyl derivative at 0.2 ug/mL after 48 hrs by GC-MS analysis relative to untreated control; set-up: scale not given: the % may be the effect or the level left; procedure, shortened: as §1
[12] = biological target: T1, Sterol 24-C-methyltransferase (Yarrowia lipolytica); test: Inhibition of Yarrowia lipolytica 24-SMT assessed as 5-dehydroepisterol-3-trimethylsilyl derivative at 0.2 ug/mL after 48 hrs by GC-MS analysis relative to untreated control; set-up: scale not given: the % may be the effect or the level left; procedure, shortened: as §1
[13] = biological target: T1, Sterol 24-C-methyltransferase (Yarrowia lipolytica); test: Inhibition of Yarrowia lipolytica 24-SMT assessed as lanosterol-3-trimethylsilyl derivative at 0.2 ug/mL after 48 hrs by GC-MS analysis relative to untreated control; set-up: scale not given: the % may be the effect or the level left; procedure, shortened: as §1
[14] = biological target: T1, Sterol 24-C-methyltransferase (Yarrowia lipolytica); test: Inhibition of Yarrowia lipolytica 24-SMT assessed as zymosterol-3-trimethylsilyl derivative level at 0.2 ug/mL after 48 hrs by GC-MS analysis relative to untreated control; set-up: scale not given: the % may be the effect or the level left; procedure, shortened: as §1
[15] = biological target: T1, Sterol 24-C-methyltransferase (Yarrowia lipolytica); test: Inhibition of Yarrowia lipolytica 24-SMT assessed as zymosterol-3-trimethylsilyl derivative level at 2 ug/mL after 48 hrs by GC-MS analysis relative to untreated control; set-up: scale not given: the % may be the effect or the level left; procedure, shortened: as §1
[16] = biological target: T1, Sterol 24-C-methyltransferase (Yarrowia lipolytica); test: Inhibition of Yarrowia lipolytica 24-SMT assessed as dehydroergosterol-3-trimethylsilyl derivative at 2 ug/mL after 48 hrs by GC-MS analysis relative to untreated control; set-up: scale not given: the % may be the effect or the level left; procedure, shortened: as §1
[17] = biological target: T1, Sterol 24-C-methyltransferase (Yarrowia lipolytica); test: Inhibition of Yarrowia lipolytica 24-SMT assessed as 5-dehydroepisterol-3-trimethylsilyl derivative at 2 ug/mL after 48 hrs by GC-MS analysis relative to untreated control; set-up: scale not given: the % may be the effect or the level left; procedure, shortened: as §1
[18] = biological target: T1, Sterol 24-C-methyltransferase (Yarrowia lipolytica); test: Inhibition of Yarrowia lipolytica 24-SMT assessed as cholesta-5,7,24-trien-3-trimethylsilyl derivative at 2 ug/mL after 48 hrs by GC-MS analysis relative to untreated control; set-up: scale not given: the % may be the effect or the level left; procedure, shortened: as §1
[19] = biological target: T1, Sterol 24-C-methyltransferase (Yarrowia lipolytica); test: Inhibition of Yarrowia lipolytica 24-SMT assessed as cholesta-7,24-dien-3-trimethylsilyl derivative at 2 ug/mL after 48 hrs by GC-MS analysis relative to untreated control; set-up: scale not given: the % may be the effect or the level left; procedure, shortened: as §1
[20] = biological target: T1, Sterol 24-C-methyltransferase (Yarrowia lipolytica); test: Inhibition of Yarrowia lipolytica 24-SMT assessed as 5-dehydroepisterol-3-trimethylsilyl derivative at 8 ug/mL after 48 hrs by GC-MS analysis relative to untreated control; set-up: scale not given: the % may be the effect or the level left; procedure, shortened: as §1
[21] = biological target: T1, Sterol 24-C-methyltransferase (Yarrowia lipolytica); test: Inhibition of Yarrowia lipolytica 24-SMT assessed as cholesta-5,7,24-trien-3-trimethylsilyl derivative at 8 ug/mL after 48 hrs by GC-MS analysis relative to untreated control; set-up: scale not given: the % may be the effect or the level left; procedure, shortened: as §1
[22] = biological target: T1, Sterol 24-C-methyltransferase (Yarrowia lipolytica); test: Inhibition of Yarrowia lipolytica 24-SMT assessed as dehydroergosterol-3-trimethylsilyl derivative at 8 ug/mL after 48 hrs by GC-MS analysis relative to untreated control; set-up: scale not given: the % may be the effect or the level left; procedure, shortened: as §1
[23] = biological target: T1, Sterol 24-C-methyltransferase (Yarrowia lipolytica); test: Inhibition of Yarrowia lipolytica 24-sterol C-methyltransferase assessed as ergosterol-3-trimethylsilyl derivative level at 2 ug/mL after 48 hrs by GC-MS analysis relative to untreated control; set-up: scale not given: the % may be the effect or the level left; procedure, shortened: as §1
[24] = biological target: T1, Sterol 24-C-methyltransferase (Yarrowia lipolytica); test: Inhibition of Yarrowia lipolytica 24-SMT assessed as cholesta-7,24-dien-3-trimethylsilyl derivative at 8 ug/mL after 48 hrs by GC-MS analysis relative to untreated control; set-up: scale not given: the % may be the effect or the level left; procedure, shortened: as §1
[25] = biological target: T1, Sterol 24-C-methyltransferase (Yarrowia lipolytica); test: Inhibition of Yarrowia lipolytica 24-SMT assessed as cholesta-7,24-dien-3-trimethylsilyl derivative at 0.06 ug/mL after 48 hrs by GC-MS analysis relative to untreated control; set-up: scale not given: the % may be the effect or the level left; procedure, shortened: as §1
[26] = biological target: T1, Sterol 24-C-methyltransferase (Yarrowia lipolytica); test: Inhibition of Yarrowia lipolytica 24-SMT assessed as 5-dehydroepisterol-3-trimethylsilyl derivative at 0.06 ug/mL after 48 hrs by GC-MS analysis relative to untreated control; set-up: scale not given: the % may be the effect or the level left; procedure, shortened: as §1
[27] = biological target: T1, Sterol 24-C-methyltransferase (Yarrowia lipolytica); test: Inhibition of Yarrowia lipolytica 24-sterol C-methyltransferase assessed as ergosterol-3-trimethylsilyl derivative level at 0.06 ug/mL after 48 hrs by GC-MS analysis relative to untreated control; set-up: scale not given: the % may be the effect or the level left; procedure, shortened: as §1
[28] = biological target: T1, Sterol 24-C-methyltransferase (Yarrowia lipolytica); test: Inhibition of Yarrowia lipolytica 24-SMT assessed as dehydroergosterol-3-trimethylsilyl derivative at 0.06 ug/mL after 48 hrs by GC-MS analysis relative to untreated control; set-up: scale not given: the % may be the effect or the level left; procedure, shortened: as §1
[29] = biological target: T1, Sterol 24-C-methyltransferase (Yarrowia lipolytica); test: Inhibition of Yarrowia lipolytica 24-SMT assessed as cholesta-5,7,24-trien-3-trimethylsilyl derivative at 0.06 ug/mL after 48 hrs by GC-MS analysis relative to untreated control; set-up: scale not given: the % may be the effect or the level left; procedure, shortened: as §1

Compound: CC(C)CNC[C@@H](C)[C@H]1CC[C@H]2C3=CC[C@H]4C[C@@H](O)CC[C@]4(C)[C@H]3CC[C@]12C
Activity [2]: 3.1%
Activity [3]: 43.3%
Activity [4]: 1.2%
Activity [5]: 47.6%
MIC [6]: 0.25 µg/mL (≈ 0.645 µM)
Activity [7]: 0.3%
Activity [8]: 4.4%

Compound: CC(C)C(C)NC[C@@H](C)[C@H]1CC[C@H]2C3=CC[C@H]4C[C@@H](O)CC[C@]4(C)[C@H]3CC[C@]12C (mixture of isomers)
Activity [9]: 2.4%
Activity [10]: 18%
Activity [11]: 73.3%
Activity [12]: 4.6%
Activity [13]: 0.3%
MIC [6]: 0.5 µg/mL
Activity [14]: 1.4%

Compound: CNC[C@@H](C)[C@H]1CC[C@H]2C3=CC[C@H]4C[C@@H](O)CC[C@]4(C)[C@H]3CC[C@]12C
Activity [15]: 1.6%
Activity [16]: 55.4%
MIC [6]: > 2 µg/mL
Activity [17]: 2.6%
Activity [18]: 40.4%

Compound: C[C@H](CNCCCN(C)C)[C@H]1CC[C@H]2C3=CC[C@H]4C[C@@H](O)CC[C@]4(C)[C@H]3CC[C@]12C
Activity [19]: 2%
Activity [20]: 2.3%
Activity [21]: 65.4%
Activity [22]: 27.2%
Activity [23]: 2.7%
Activity [24]: 5.1%
Activity [16]: 66.4%
MIC [6]: > 2 µg/mL
Activity [17]: 3.3%
Activity [18]: 25.6%

Compound: CCCNCC[C@@H](C)[C@H]1CC[C@H]2C3=CC[C@H]4C[C@@H](O)CC[C@]4(C)[C@H]3CC[C@]12C
Activity [25]: 5.4%
Activity [26]: 2.9%
Activity [27]: 5%
Activity [28]: 25.9%
Activity [29]: 60.8%
MIC [6]: 0.25 µg/mL (≈ 0.645 µM)

Next, values leading:

MIC [1]: inactive
Compound: C[C@H](/C=C/c1ccncc1)[C@H]1CC[C@H]2C3=CCC4C[C@@H](O)CC[C@]4(C)[C@H]3CC[C@]12C (stereo partly drawn)

MIC [1]: inactive
Compound: C[C@H](/C=C/c1ccccn1)[C@H]1CC[C@H]2C3=CCC4C[C@@H](O)CC[C@]4(C)[C@H]3CC[C@]12C (stereo partly drawn)

MIC [1]: inactive
Compound: CCCCCCCCCCCCNC[C@@H](C)[C@H]1CC[C@H]2C3=CC[C@H]4C[C@@H](O)CC[C@]4(C)[C@H]3CC[C@]12C

From ChEMBL document CHEMBL1152672, “Side chain azasteroids and thiasteroids as sterol methyltransferase inhibitors in ergosterol biosynthesis” (2009)
